# Columns and labels:
# [1] = molecular target: T1, Polyunsaturated fatty acid 5-lipoxygenase (Rattus norvegicus, UniProt P12527); assay: Inhibitory activity against the production of leukotriene B4 (LTB4) in glycogen-induced peritoneal cells of rat; format: functional
# T1 sequence (P12527 whole entry): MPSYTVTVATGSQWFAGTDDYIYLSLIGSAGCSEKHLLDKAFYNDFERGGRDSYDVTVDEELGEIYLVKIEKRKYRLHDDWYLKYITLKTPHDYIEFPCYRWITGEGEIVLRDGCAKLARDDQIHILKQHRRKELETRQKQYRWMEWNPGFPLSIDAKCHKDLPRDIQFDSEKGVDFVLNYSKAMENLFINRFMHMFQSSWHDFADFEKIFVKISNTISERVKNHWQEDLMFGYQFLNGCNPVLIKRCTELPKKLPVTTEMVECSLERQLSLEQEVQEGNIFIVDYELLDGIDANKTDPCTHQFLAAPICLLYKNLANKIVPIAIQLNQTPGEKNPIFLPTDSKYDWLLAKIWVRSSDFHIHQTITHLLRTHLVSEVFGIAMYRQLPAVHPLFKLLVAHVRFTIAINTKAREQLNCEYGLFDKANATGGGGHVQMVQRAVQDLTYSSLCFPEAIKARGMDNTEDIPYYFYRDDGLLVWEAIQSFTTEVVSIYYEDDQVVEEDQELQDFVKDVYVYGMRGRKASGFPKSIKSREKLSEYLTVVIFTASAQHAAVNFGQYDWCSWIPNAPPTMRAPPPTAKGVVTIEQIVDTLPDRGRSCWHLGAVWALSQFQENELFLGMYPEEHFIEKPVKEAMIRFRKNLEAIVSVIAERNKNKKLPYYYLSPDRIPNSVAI
# Summary of the method: (§1)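 Peritoneal leukocytes elicited in male F344 rats by ip 6% glycogen, suspended in Ca/Mg-free HBSS (5 × 10⁶ cells/mL). Cells preincubated 5 min at 37 °C with compound or vehicle (0.1% DMSO/0.1% BSA), stimulated with A23187 (4 μM, 10 min, 37 °C), stopped with BW755C. LTB₄, TXB₂ and PGE₂ in supernatant by radioimmunoassay. Duplicate points; IC50 by probit analysis.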
# Rattus norvegicus [2] = assay: Tested for the ability to decrease lesion area in the colon of the TNB/ethanol-induced chronic colitis rats at the dosage of 100 mg/kg/day; format: functional
# Summary of the method: (§2)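 TNB/ethanol colitis rats dosed orally (0.5% MC suspension) once daily for 11 days from day 3, killed day 14. Ethanol-only group as baseline. Colonic MPO activity measured; lesion area (mm²/colon) by stereomicroscope. % inhibition = [1 − (test − ethanol)/(control − ethanol)] × 100. Mean ± SEM.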
# Thromboxane-A synthase [3] = molecular target: T2, Thromboxane-A synthase (Rattus norvegicus, UniProt P49430); assay: Inhibitory activity against the production of thromboxane B2 (TXB2) in glycogen-induced peritoneal cells of rat; format: functional; summary of the method: as §1
# T2 sequence (P49430 whole entry): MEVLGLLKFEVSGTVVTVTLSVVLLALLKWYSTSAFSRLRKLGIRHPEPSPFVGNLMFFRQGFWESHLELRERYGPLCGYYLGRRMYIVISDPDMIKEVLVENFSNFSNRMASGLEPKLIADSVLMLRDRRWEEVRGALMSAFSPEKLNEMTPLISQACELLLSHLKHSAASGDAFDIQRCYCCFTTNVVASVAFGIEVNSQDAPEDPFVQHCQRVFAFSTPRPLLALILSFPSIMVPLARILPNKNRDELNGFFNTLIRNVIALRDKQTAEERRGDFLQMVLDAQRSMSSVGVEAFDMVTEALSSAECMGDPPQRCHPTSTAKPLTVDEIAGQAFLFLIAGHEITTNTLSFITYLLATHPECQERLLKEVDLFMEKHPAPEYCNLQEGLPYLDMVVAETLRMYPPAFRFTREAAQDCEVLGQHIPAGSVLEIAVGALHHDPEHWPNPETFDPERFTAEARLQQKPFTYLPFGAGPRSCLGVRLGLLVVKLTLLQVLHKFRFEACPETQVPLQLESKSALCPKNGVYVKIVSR
# [4] = molecular target: Cyclooxygenase (Rattus norvegicus); assay: Inhibitory activity against the production of prostaglandin E2 (PGE2) in glycogen-induced peritoneal cells of rat
# Homo sapiens [5] = species: Homo sapiens; assay: Tested for inhibitory activity against the production of thromboxane B2 (TXB2) in human whole blood; format: functional, organism-based
# Summary of the method: (§3)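 Heparinized (10 U/mL) fresh blood from healthy volunteers, 0.4 mL aliquots, preincubated 5 min at 37 °C with compound or vehicle (0.1% DMSO/0.1% BSA). A23187 (40 μM) added for 20 min. LTB₄, TXB₂, PGE₂ in plasma by radioimmunoassay. Duplicate points; IC50 by probit analysis.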
# Thromboxane-A synthase [6] = molecular target: T3, Thromboxane-A synthase (Homo sapiens, UniProt P24557); assay: Tested for inhibitory activity against thromboxane A2 (TXA2) synthetase in microsome of human platelets
# T3 sequence (P24557 whole entry): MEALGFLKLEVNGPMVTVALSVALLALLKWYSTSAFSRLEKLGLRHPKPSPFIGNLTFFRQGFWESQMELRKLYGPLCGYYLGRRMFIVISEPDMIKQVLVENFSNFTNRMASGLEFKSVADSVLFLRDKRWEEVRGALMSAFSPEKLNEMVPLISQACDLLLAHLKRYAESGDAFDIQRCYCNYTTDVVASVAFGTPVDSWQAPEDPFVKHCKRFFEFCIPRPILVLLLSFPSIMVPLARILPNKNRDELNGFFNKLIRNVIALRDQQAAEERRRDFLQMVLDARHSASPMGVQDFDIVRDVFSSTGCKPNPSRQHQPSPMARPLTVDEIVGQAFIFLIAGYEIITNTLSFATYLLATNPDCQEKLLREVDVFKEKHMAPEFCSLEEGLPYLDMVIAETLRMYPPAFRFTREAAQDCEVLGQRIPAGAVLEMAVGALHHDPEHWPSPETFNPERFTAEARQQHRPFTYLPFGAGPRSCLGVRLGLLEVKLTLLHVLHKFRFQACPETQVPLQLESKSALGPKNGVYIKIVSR
# Summary of the method: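 Platelet microsome fraction (105000g) resuspended in 50 mM Tris-HCl-saline, pH 7.4, with 10 μM indomethacin. 20 μg protein preincubated 5 min at 25 °C with compound, PGH₂ (1 μg/mL) for 1 min at 25 °C, citric acid/ethanol stop. TXB₂ by radioimmunoassay. Duplicate points; IC50 by probit analysis.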
# [7] = Tested for inhibitory activity against thromboxane B2 (TXB2) in human platelets
# Summary of the method: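 Washed human platelets (3 × 10⁸ cells/mL) in Tris-HCl-saline, pH 7.4, with 10 μM indomethacin. Preincubated 5 min at 25 °C with compound, PGH₂ (1 μg/mL) for 3 min at 25 °C, citrate/ethanol stop. TXB₂ in supernatant by radioimmunoassay. Duplicate points; IC50 by probit analysis.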
# Homo sapiens [8] = species: Homo sapiens; assay: Tested for inhibitory activity against the production of prostaglandin E2 (PGE2) in human whole blood; format: functional, organism-based; summary of the method: as §3
# Homo sapiens [9] = species: Homo sapiens; assay: Tested for inhibitory activity against the production of leukotriene B4 (LTB4) in human whole blood; format: functional, organism-based; summary of the method: as §3
# [10] = molecular target: T1, Polyunsaturated fatty acid 5-lipoxygenase; assay: Tested for inhibitory activity against 5-lipoxygenase in microsome of RBL-1 cells; format: cell-based
# Summary of the method: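 RBL-1 cells sonicated at 0 °C in 50 mM phosphate, pH 7.4, with 0.25 M sucrose and 1 mM EDTA. Homogenate preincubated 5 min at 37 °C with compound plus 2 mM glutathione, then arachidonic acid (0.2 mM) for 10 min at 37 °C. Formic acid stop, CHCl₃/MeOH extraction, 5-HETE by HPLC. Duplicate points; IC50 by probit analysis.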
# [11] = Tested for the suppression ratio, the difference between the amount of PGE-2 produced in the test groups and the control group at the dosage of 100 mg/kg; format: functional
# Summary of the method: (§4)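 Male F344 rats (9 weeks, fasted 2 days) given a single intracolonic dose of 30 mg TNB in 0.25 mL 50% ethanol. Day 7: one oral dose in 0.5% MC, or vehicle. Killed 6 h later; colon incubated with A23187 (2 μg/mL) in Tyrode, 15 min, 37 °C. Eicosanoids by radioimmunoassay. Suppression versus vehicle controls; mean ± SEM.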
# [12] = Tested for the suppression ratio, the difference between the amount of TXB2 produced in the test groups and the control group at the dosage of 100 mg/kg; format: functional; summary of the method: as §4
# [13] = Tested for the suppression ratio, the difference between the amount of LTB4 produced in the test groups and the control group at the dosage of 100 mg/kg; format: functional; summary of the method: as §4
# Homo sapiens [14] = species: Homo sapiens; assay: Tested for inhibitory activity against leukotriene B4 (LTB4) in human neutrophils; format: functional, organism-based
# Summary of the method: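 Human blood neutrophils from heparinized blood (dextran sedimentation, Percoll gradient), 1 × 10⁶ cells/mL in Ca/Mg-free HBSS. Preincubated 5 min at 37 °C with compound or vehicle, A23187 (4 μM) for 10 min. LTB₄ in cell-free supernatant by radioimmunoassay. Duplicate points; IC50 by probit analysis.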
# Rattus norvegicus [15] = assay: Tested for the ability to decrease lesion area in the colon of the TNB/ethanol-induced chronic colitis rats at the dosage of 500 mg/kg/day; format: functional; summary of the method: as §2
SMILES,IC50 [1],inhibition in vivo at 100 mg/kg/day (Rattus norvegicus [2]),IC50 (Thromboxane-A synthase [3]),IC50 [4],also measured
Cc1c(O)c(C)c2sc(NCc3cccnc3)nc2c1C,< 100 nM,81%,2000 nM,–,–
CCc1c(O)c(OC)c(Cc2cccnc2)c2nc(NC)sc12,< 100 nM,–,330 nM,> 100 µM,–
CNc1nc2c(Cc3cccnc3)c(C)c(O)c(C)c2s1,–,39%,–,–,IC50 (Homo sapiens [5]): 1.1 µM; IC50 (Thromboxane-A synthase [6]): 9 nM; IC50 [7]: 80 nM; IC50 (Homo sapiens [8]): > 90 µM; IC50 (Homo sapiens [9]): 830 nM; IC50 [10]: 230 nM
CCNc1nc2c(C)c(C)c(O)c(Cc3cccnc3)c2s1,< 100 nM,64%,2000 nM,> 100 µM,Suppression ratio [11]: 41%; IC50 (Homo sapiens [5]): 34.8 µM; Suppression ratio [12]: 53%; IC50 (Thromboxane-A synthase [6]): 810 nM; IC50 [7]: 4300 nM; IC50 (Homo sapiens [8]): > 100 µM; Suppression ratio [13]: 89%; IC50 (Homo sapiens [9]): 500 nM; IC50 [10]: 270 nM
CCNc1nc2c(C)c(Cc3cccnc3)c(O)c(C)c2s1,230 nM,48%,650 nM,> 100 µM,Suppression ratio [11]: 8%; Suppression ratio [12]: 67%; IC50 (Thromboxane-A synthase [6]): 390 nM; IC50 [7]: 2300 nM; Suppression ratio [13]: 83%
Cc1c(O)c(C)c2sc(NCc3ccc(S(N)(=O)=O)cc3)nc2c1C,–,–,–,–,Suppression ratio [11]: 0%; IC50 (Homo sapiens [5]): 42 µM; Suppression ratio [12]: 0%; IC50 [7]: > 100000 nM; IC50 (Homo sapiens [8]): > 100 µM; Suppression ratio [13]: 86%; IC50 (Homo sapiens [9]): 24000 nM; IC50 [10]: 210 nM
Cc1cc(O)c(C)c2sc(NCc3cccnc3)nc12,< 100 nM,71%,4400 nM,–,–
Cc1c(O)c2ccccc2c2nc(NCc3cccnc3)sc12,1600 nM,–,4000 nM,5.5 µM,–
CNc1nc2c(Cc3cccnc3)c(OC)c(O)c(C)c2s1,170 nM,–,1300 nM,–,–
CCCNc1nc2c(Cc3cccnc3)c(C)c(O)c(C)c2s1.Cl.Cl,< 100 nM,–,90 nM,> 100 µM,–
CNc1nc2c(C)c(Cc3cccnc3)c(O)c(C)c2s1.Cl.Cl,300 nM,–,< 100 nM,> 100 µM,–
Cc1c(O)c(Cc2cccnc2)c2sc(N)nc2c1C.Cl.Cl,250 nM,–,5300 nM,> 100 µM,–
COc1c(O)c(C)c2sc(N)nc2c1Cc1cccnc1.Cl.Cl,170 nM,–,110 nM,> 100 µM,–
Cc1c(O)c(C)c2sc(N)nc2c1Cc1cccnc1,190 nM,–,2 nM,–,–
CCc1c(O)c(OC)c(Cc2cccnc2)c2nc(N)sc12,150 nM,–,180 nM,–,–
CCNc1nc2c(Cc3cccnc3)c(C)c(O)c(C)c2s1,< 100 nM,57%,100 nM,–,IC50 (Homo sapiens [5]): 0.56 µM; IC50 (Thromboxane-A synthase [6]): 10 nM; IC50 [7]: 60 nM; IC50 (Homo sapiens [14]): < 100 nM; IC50 (Homo sapiens [8]): > 91 µM; IC50 (Homo sapiens [9]): 1100 nM; IC50 [10]: 910 nM
Oc1cc(-c2ccccc2)c2nc(NCc3cccnc3)sc2c1,7000 nM,–,1400 nM,9.6 µM,–
COc1cc2nc(NCc3cccnc3)sc2c(OC)c1O,90 nM,–,5500 nM,–,–
O=C(O)c1cc(/N=N/c2ccc(S(=O)(=O)Nc3ccccn3)cc2)ccc1O [SULFASALAZINE],–,–,–,–,inhibition in vivo at 500 mg/kg/day (Rattus norvegicus [15]): 16%
